Target: MLL PHD3 finger (Homo sapiens, UniProt Q03164)
Experiment: NMR titration of histone peptides
Assay type: binding
Settings: 0.2 mM 15N-labeled PHD3, 12-mer histone tail peptide, 298K
How it was run: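 PHD3 finger (residues 1565-1627, wild type or mutant) was expressed as a GST fusion in E. coli BL21(DE3) pLysS grown in 15NH4Cl minimal medium. It was affinity-purified, GST-cleaved, size-exclusion purified and held in 25 mM d11-Tris pH 6.8, 150 mM KCl, 10 mM deuterated DTT and 7% 2H2O. 12-mer histone tail peptides were added stepwise to 0.2 mM protein, and normalized chemical shift changes were tracked in 1H,15N HSQC spectra.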

Sequence of MLL PHD3 finger (Q03164 1565-1627): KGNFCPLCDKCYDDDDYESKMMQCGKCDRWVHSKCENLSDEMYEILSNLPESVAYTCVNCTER

exchange regime on NMR time scale: intermediate-to-fast exchange regime
Substance: H3K4me3: histone H3 tail peptide trimethylated at lysine 4 (biotinylated residues 1-21; 12-mer for NMR)
